Laboratory results as given in ChEMBL document CHEMBL3526063, “Metabolism and pharmacokinetics of JM6 in mice: JM6 is not a prodrug for Ro-61-8048” (Drug Metab Dispos, 2012).

What was measured:
[1] = AUClast in C57BL/6N mouse at 0.05 mg/kg, po administered via gavage by LC-MS/MS analysis; type: ADME, organism-based; set-up: time 0 - last, dose 0.05 mg/kg, route oral; conditions: plasma
Outline: (§1)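 Male C57BL/6N mice were dosed by oral gavage at 10 mL/kg with a fine suspension in 10% hydroxypropyl-β-cyclodextrin in 50 mM phosphate buffer, pH 7. Plasma was taken at non-serial time points (n=3 per time point), extracted with 0.1% formic acid in acetonitrile containing diclofenac as internal standard, and quantified by UPLC-MS/MS. Composite non-compartmental parameters came from mean concentrations; AUClast by linear trapezoid, kel from at least three terminal points.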

[2] = AUC(infinity) in C57BL/6N mouse at 0.05 mg/kg, po administered via gavage by LC-MS/MS analysis; type: ADME, organism-based; set-up: time infinity, dose 0.05 mg/kg, route oral; conditions: plasma; outline: as §1
[3] = system: Mus musculus; assay: Dose normalised AUC in C57BL/6N mouse at 0.05 mg/kg, po administered via gavage by LC-MS/MS analysis; type: ADME, organism-based; set-up: dose 0.05 mg/kg, route oral; conditions: in vivo; outline: as §1
[4] = Oral bioavailability in C57BL/6N mouse at 0.05 mg/kg administered via gavage by LC-MS/MS analysis; type: ADME, organism-based; conditions: in vivo
Outline: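 Male C57BL/6N mice dosed by oral gavage (10 mL/kg) as fine suspensions in 10% hydroxypropyl-β-cyclodextrin in 50 mM phosphate buffer pH 7; dose formulations verified by LC-MS/MS. Plasma analysed by LC-MS/MS; composite non-compartmental parameters from mean concentrations (n=3 per time point), C0 set to zero. %F = dose-normalised po AUCinf over dose-normalised iv AUCinf, only within linear range.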

[5] = biological target: Kynurenine 3-monooxygenase (Mus musculus, UniProt Q91WN4); assay: Inhibition of C57BL/6J mouse KMO assessed as 3-hydroxykynurenine formation preincubated for 5 mins using 100 uM kynurenine as substrate by LC-MS/MS analysis in presence of 3 mg/ml plasma protein
Outline: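 Liver mitochondrial KMO (mouse C57 BL/6J or human), 0.3 mg protein/mL in 100 mM potassium phosphate pH 7.4, 200 µM NADPH, NADPH-regenerating system, plus 3 mg/mL plasma protein. Compound pre-incubated 5 min at 25°C; 100 µM kynurenine started reaction for 40 min (mouse) or 60 min (human); TCA stop; 3-hydroxykynurenine by LC-MS/MS. IC50 from 8-point 3-fold series, triplicates, n≥2.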

[6] = biological target: Kynurenine 3-monooxygenase (Rattus norvegicus, UniProt O88867); assay: Inhibition of Wistar rat KMO assessed as 3-hydroxykynurenine formation preincubated for 5 mins using 100 uM kynurenine as substrate by LC-MS/MS analysis in presence of 3 mg/ml plasma protein
Outline: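 KMO from Wistar rat liver (0.3 mg protein/ml) preincubated 5 min at 25°C with compound plus 3 mg/mL plasma protein in 100 mM potassium phosphate pH 7.4, 200 µM NADPH, G6PDH regenerating system. Started with 100 µM kynurenine, 40 min, stopped with TCA; 3-hydroxykynurenine by LC-MS/MS. 8-point 3-fold dilutions; triplicates, ≥2 runs.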

[7] = Cmax in R6/2 mouse at 7.5 mg/kg/day, po; type: ADME, organism-based; set-up: dose 7.5 mg/kg/day, route oral; conditions: in vivo
[8] = AUClast in C57BL/6N mouse at 5 mg/kg, iv administered as single dose by LC-MS/MS analysis; type: ADME, organism-based; set-up: time 0 - last, dose 5 mg/kg, route intravenous; conditions: plasma
Outline: (§2)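 Single intravenous bolus of 5 mg/kg to male C57BL/6N mice, given as a filtered 1 mg/mL solution in DMSO:PEG400:water 10:50:40 (v/v). Plasma was extracted in acidified acetonitrile with diclofenac as internal standard and analysed by UPLC-MS/MS. Non-compartmental analysis used mean concentrations (n=3 per time point), with C0 back-extrapolated from the first two samples. AUCinf = AUClast + Ct/kel.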

[9] = Plasma clearance in C57BL/6N mouse at 5 mg/kg, iv administered as single dose by LC-MS/MS analysis; type: ADME, organism-based; set-up: dose 5 mg/kg, route intravenous
Outline: (§3)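 Male C57BL/6N mice given 5 mg/kg iv bolus as 1 mg/mL filtered solution in DMSO:PEG400:water 10:50:40. Plasma extracted with acidified acetonitrile (diclofenac IS), analysed by LC-MS/MS. Composite non-compartmental parameters from mean concentrations (n=3 per time point); C0 back-extrapolated from first two points; kel from at least last three concentrations.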

[10] = Mean residence time in C57BL/6N mouse at 5 mg/kg, iv administered as single dose by LC-MS/MS analysis; type: ADME, organism-based; set-up: dose 5 mg/kg, route intravenous; conditions: in vivo; outline: as §3
[11] = Half life in C57BL/6N mouse at 5 mg/kg, iv administered as single dose by LC-MS/MS analysis; type: ADME, organism-based; set-up: dose 5 mg/kg, route intravenous; conditions: in vivo; outline: as §2
[12] = system: Mus musculus; assay: Dose normalised Cmax in C57BL/6N mouse at 10 mg/kg, po administered via gavage containing <0.4% Ro-61-8048 by LC-MS/MS analysis; type: ADME, organism-based; set-up: dose 10 mg/kg, route oral; conditions: in vivo; outline: as §1
[13] = system: Mus musculus; assay: Half life in C57BL/6N mouse at 10 mg/kg, po administered via gavage containing <0.4% Ro-61-8048 by LC-MS/MS analysis; type: ADME, organism-based; set-up: dose 10 mg/kg, route oral; conditions: in vivo; outline: as §1
[14] = Metabolic stability in mouse blood assessed as half life at 5 uM by LC-MS/MS analysis; type: ADME, tissue-based
[15] = AUClast in C57BL/6N mouse at 5 mg/kg, iv administered as single dose containing <0.4% Ro-61-8048 by LC-MS/MS analysis; type: ADME, organism-based; set-up: time 0 - last, dose 5 mg/kg, route intravenous; conditions: plasma; outline: as §2
[16] = AUC(infinity) in C57BL/6N mouse at 5 mg/kg, iv administered as single dose containing <0.4% Ro-61-8048 by LC-MS/MS analysis; type: ADME, organism-based; set-up: time infinity, dose 5 mg/kg, route intravenous; conditions: plasma; outline: as §2
[17] = Plasma clearance in C57BL/6N mouse at 5 mg/kg, iv administered as single dose containing <0.4% Ro-61-8048 by LC-MS/MS analysis; type: ADME, organism-based; set-up: dose 5 mg/kg, route intravenous
Outline: (§4)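 Male C57BL/6N mice given 5 mg/kg iv bolus (1 mg/mL, DMSO:PEG400:water 10:50:40, filtered); dosed material carried Ro-61-8048 as impurity, which was also quantified in plasma. LC-MS/MS after acetonitrile/formic acid extraction; composite non-compartmental analysis of mean concentrations (n=3 per time point), C0 back-extrapolated, kel from ≥3 terminal points.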

[18] = Volume of distribution at steady state in C57BL/6N mouse at 5 mg/kg, iv administered as single dose containing <0.4% Ro-61-8048 by LC-MS/MS analysis; type: ADME, organism-based; set-up: dose 5 mg/kg, route intravenous; conditions: in vivo, read-out: Vdss; outline: as §4
[19] = Mean residence time in C57BL/6N mouse at 5 mg/kg, iv administered as single dose containing <0.4% Ro-61-8048 by LC-MS/MS analysis; type: ADME, organism-based; set-up: dose 5 mg/kg, route intravenous; conditions: in vivo; outline: as §4
[20] = system: Liver; assay: Metabolic stability in mouse liver microsomes assessed as intrinsic clearance at 1 uM after 5 to 40 mins by LC-MS/MS analysis

Kynurenine 3-monooxygenase (Mus musculus, UniProt Q91WN4), sequence (Q91WN4 whole entry): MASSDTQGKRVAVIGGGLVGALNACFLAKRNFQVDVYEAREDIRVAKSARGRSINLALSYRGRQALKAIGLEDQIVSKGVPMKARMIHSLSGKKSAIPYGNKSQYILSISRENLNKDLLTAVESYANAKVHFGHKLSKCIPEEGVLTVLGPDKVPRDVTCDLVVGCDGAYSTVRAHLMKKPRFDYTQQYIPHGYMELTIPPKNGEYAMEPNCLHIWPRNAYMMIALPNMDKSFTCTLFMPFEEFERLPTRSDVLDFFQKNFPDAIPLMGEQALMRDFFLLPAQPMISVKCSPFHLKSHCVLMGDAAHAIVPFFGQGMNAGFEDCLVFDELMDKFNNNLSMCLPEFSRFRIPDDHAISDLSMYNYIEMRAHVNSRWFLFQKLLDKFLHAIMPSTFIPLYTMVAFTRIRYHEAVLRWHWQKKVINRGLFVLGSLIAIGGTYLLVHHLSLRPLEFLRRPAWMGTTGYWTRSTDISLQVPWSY
Kynurenine 3-monooxygenase (Rattus norvegicus, UniProt O88867), sequence (O88867 whole entry): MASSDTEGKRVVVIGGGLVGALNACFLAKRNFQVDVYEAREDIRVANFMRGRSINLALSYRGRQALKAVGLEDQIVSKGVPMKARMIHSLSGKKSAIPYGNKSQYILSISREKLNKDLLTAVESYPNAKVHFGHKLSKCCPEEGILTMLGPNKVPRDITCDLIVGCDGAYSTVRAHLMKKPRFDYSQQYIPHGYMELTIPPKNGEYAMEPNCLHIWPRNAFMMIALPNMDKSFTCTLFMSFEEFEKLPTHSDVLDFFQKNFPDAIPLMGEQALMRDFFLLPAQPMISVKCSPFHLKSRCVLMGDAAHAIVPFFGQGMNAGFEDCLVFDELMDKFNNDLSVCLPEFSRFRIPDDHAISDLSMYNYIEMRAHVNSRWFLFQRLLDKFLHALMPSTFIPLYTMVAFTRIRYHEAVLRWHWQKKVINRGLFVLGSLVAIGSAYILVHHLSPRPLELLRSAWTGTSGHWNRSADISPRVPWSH

AUC(0-t) [1] [µM·h]	AUC(0-inf) [2] [µM·h]	AUC/dose [3] [nM·kg·h/mg]	bioavailability [4] [%]	IC50 [5] [µM]	IC50 [6] [µM]	Cmax [7] [nM]	AUC(0-t) [8] [µM·h]	clearance [9] [mL/min/kg]	MRT [10] [h]	half-life [11] [h]	Cmax/dose [12] [nM]	t1/2 [13] [h]	half-life at 5 µM [14] [h]	AUC(0-t) [15] [µM·h]	AUC(0-inf) [16] [µM·h]	clearance [17] [mL/min/kg]	Vd [18] [L/kg]	MRT [19] [h]	CLH [20] [µL/min/mg]	SMILES
4.3	4.5	90000	70	≥ 12	8	280	510	0.3	8.3	6.5										COc1ccc(S(=O)(=O)Nc2nc(-c3cccc([N+](=O)[O-])c3)cs2)cc1OC
											110	1.1	> 2.5	5.2	5.2	31.7	0.37	0.2	220	COc1ccc(S(=O)(=O)Nc2nc(-c3cccc([N+](=O)[O-])c3)c(CN3CCCCC3)s2)cc1OC
